Format in all cases: functional
Assay [1] has as its system Plasmodium berghei. In words: Antimalarial activity as change in MST against drug-sensitive Plasmodium berghei infected mice (Mus musculus) at 160 mg/kg subcutaneous dose after 72h.
The test system of assay [2] is Plasmodium berghei. In words: Antimalarial activity as change in MST for drug-sensitive Plasmodium berghei infected mice (Mus musculus) at 40 mg/kg subcutaneous dose over 72hr.
The subject of assay [3] is Staphylococcus aureus. Put plainly: In vitro antibacterial activity against […] U.C-76. The procedure, abridged:
(§1)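 Antibacterial testing in vitro by gradient-plate test. Read-out was the minimum inhibitory concentration, with values exceeding 25 reported as >25.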

For assay [4], the system named is Plasmodium berghei. Put plainly: Antimalarial activity as change in MST against drug-sensitive Plasmodium berghei infected mice (Mus musculus) at 20 mg/kg subcutaneous dose after 72h.
For assay [5], the system named is Staphylococcus aureus. In words: In vitro antibacterial activity against […] S 18713. The procedure, abridged: as §1
For assay [6], the system named is Enterococcus faecalis. In words: In vitro antibacterial activity against Streptococcus faecalis MGH-2. The procedure, abridged: as §1
Assay [7] relates to Plasmodium berghei. Put plainly: Antimalarial activity as survivor number at day 60 for drug-sensitive Plasmodium berghei infected mice (Mus musculus) at 640 mg/kg subcutaneous dose over 72 hr. The procedure, abridged:
(§2)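 Mice infected with drug-sensitive P. berghei got one subcutaneous dose in sesame or peanut oil 72 h postinfection. Read-out is the number of mice alive at 60 days postinfection, termed "cured", without subinoculation to confirm parasitological cure. Groups of five per dose, or 10 where indicated.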

For assay [8], the system named is Plasmodium berghei. Put plainly: Antimalarial activity as change in MST for drug-sensitive Plasmodium berghei infected mice (Mus musculus) at 80mg/kg subcutaneous dose over 72h.
Assay [9] concerns Mycobacterium tuberculosis. In words: In vitro antibacterial activity against Mycobacterium tuberculosis H37Rv. The procedure, abridged:
(§3)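 Mycobacterium tuberculosis tested in vitro by gradient-plate test; minimum inhibitory concentration reported.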

For assay [10], the system named is Escherichia coli. In words: Compound was tested in vitro against Escherichia coli Vogel. by gradient-plate test. Summed up:
as §1

For assay [11], the system named is Pseudomonas aeruginosa. In words: In vitro against Pseudomonas aeruginosa 28. by gradient-plate test. The procedure, abridged: as §1
The subject of assay [12] is Plasmodium berghei. In words: Antimalarial activity as change in MST for drug-sensitive Plasmodium berghei infected mice (Mus musculus) after 72 hrs at 320 mg/kg subcutaneous dose.
Assay [13] deals with Shigella sonnei. In words: In vitro antibacterial activity against Shigella sonnei C-10. The procedure, abridged: as §1
The subject of assay [14] is Plasmodium berghei. Put plainly: Antimalarial activity as survivor numbers at day 60 for drug-sensitive Plasmodium berghei infected mice (Mus musculus) at 80 mg/kg subcutaneous dose over 72 hr. Summed up:
as §2

The subject of assay [15] is Plasmodium berghei. Put plainly: Antimalarial activity as toxic deaths 2-5 days post infection for drug-sensitive Plasmodium berghei infected mice (Mus musculus) at 320 mg/kg subcutaneous dose over 72 hr. Summed up: (§4)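 P. berghei (drug-sensitive) infected mice dosed once subcutaneously 72 h postinfection, compound in sesame or peanut oil. Read-out is the count of deaths on days 2–5 after infection, attributed to drug toxicity. Five animals per dose level, or 10 where indicated.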

Assay [16] concerns Plasmodium berghei. Put plainly: Antimalarial activity as toxic deaths 2-5 days post infection for drug-sensitive Plasmodium berghei infected mice (Mus musculus) at 640 mg/kg subcutaneous dose over 72 hr. The procedure, abridged:
as §4

Assay [17] relates to Plasmodium berghei. In words: Antimalarial activity as survivor numbers at day 60 against drug-sensitive Plasmodium berghei infected mice (Mus musculus) at 160 mg/kg subcutaneous dose after 72 hr. Summed up: as §2
Assay [18] relates to Plasmodium berghei. In words: Antimalarial activity as survivor numbers at day 60 against drug-sensitive Plasmodium berghei infected mice (Mus musculus) at 20 mg/kg subcutaneous dose after 72 hr. Summed up: as §2
The subject of assay [19] is Plasmodium berghei. In words: Antimalarial activity as survivor numbers at day 60 for drug-sensitive Plasmodium berghei infected mice (Mus musculus) at 320 mg/kg subcutaneous dose over 72 hr. Summed up:
as §2

The test system of assay [20] is Plasmodium berghei. In words: Antimalarial activity as change in MST for drug-sensitive Plasmodium berghei infected mice (Mus musculus) at 40 mg/kg subcutaneous dose over 72 hr.
Assay [21] has as its system Plasmodium berghei. In words: Antimalarial activity as change in MST for drug-sensitive Plasmodium berghei infected mice (Mus musculus) at 640 mg/kg subcutaneous dose over 72 hr.
Assay [22] deals with Plasmodium berghei. Put plainly: Antimalarial activity as change in MST for drug-sensitive Plasmodium berghei infected mice (Mus musculus) at 80 mg/kg subcutaneous dose over 72 hr.
Assay [23] concerns Plasmodium berghei. In words: Antimalarial activity as change in MST against drug-sensitive Plasmodium berghei infected mice (Mus musculus) at 160 mg/kg subcutaneous dose after 72 hr.
In assay [24] the test system is Enterococcus faecalis. In words: Compound was tested in vitro against Streptococcus faecalis MGH-2. by gradient-plate test. Summed up: as §1
Assay [25] relates to Pseudomonas aeruginosa. In words: Compound was tested in vitro against Pseudomonas aeruginosa 28. by gradient-plate test. Summed up:
as §1

Assay [26] relates to Staphylococcus aureus. In words: Compound was tested in vitro against […] S 18713 by gradient-plate test. The procedure, abridged:
as §1

In assay [27] the test system is Shigella sonnei. Put plainly: Compound was tested in vitro against Shigella sonnei C-10. by gradient-plate test. The procedure, abridged:
as §1

Assay [28] relates to Mycobacterium tuberculosis. In words: Compound was tested in vitro against Mycobacterium tuberculosis H37Rv. by gradient-plate test. The procedure, abridged:
as §3

For assay [29], the system named is Plasmodium berghei. Put plainly: Antimalarial activity as change in MST against drug-sensitive Plasmodium berghei infected mice (Mus musculus) at 20 mg/kg subcutaneous dose after 72 hr.
The subject of assay [30] is Staphylococcus aureus. In words: Compound was tested in vitro against […] U.C-76. by gradient-plate test. The procedure, abridged: as §1
The subject of assay [31] is Escherichia coli. In words: Tested in vitro against Escherichia coli Vogel. by gradient-plate test. Summed up: as §1
Assay [32] has as its system Plasmodium berghei. Put plainly: Antimalarial activity as survivor numbers at day 60 for drug-sensitive Plasmodium berghei infected mice (Mus musculus) at 640 mg/kg subcutaneous dose over 72 hr. Summed up:
as §2

Assay [33] has as its system Plasmodium berghei. Put plainly: Antimalarial activity as change in MST against drug-sensitive Plasmodium berghei infected mice (Mus musculus) at 320 mg/kg subcutaneous dose after 72 hr.
For assay [34], the system named is Escherichia coli. Put plainly: Compound was tested in vitro against Escherichia coli Vogel, by gradient-plate test. The procedure, abridged:
as §1

The subject of assay [35] is Pseudomonas aeruginosa. In words: Compound was tested in vitro against Pseudomonas aeruginosa 28, by gradient-plate test. The procedure, abridged:
as §1

The subject of assay [36] is Shigella sonnei. Put plainly: Compound was tested in vitro against Shigella sonnei C-10, by gradient-plate test. The procedure, abridged:
as §1

For assay [37], the system named is Plasmodium berghei. In words: Antimalarial activity as survivor numbers at day 60 for drug-sensitive Plasmodium berghei infected mice (Mus musculus) at 320 mg/kg over 72 hr. Summed up: as §2
Assay [38] relates to Plasmodium berghei. Put plainly: Antimalarial activity as survivor numbers at day 60 for drug-sensitive Plasmodium berghei infected mice (Mus musculus) at 320 mg/kg subcutaneous dose for 72 hr. Summed up: as §2

Values after ≈ are worked out from the molar mass of the structure shown.

For orientation: MIC means the least concentration at which growth counts as inhibited. Read a high MIC as a need for much substance.

For the molecule `CN(C)S(=O)(=O)c1ccc2nc(N)nc(N)c2c1Cl`, the “Delta MST” value in assay [1] came to 17 days; in [2], 10.3 days; in assay [4], 7.5 days; in [8], 12.2 days; in assay [12], 23.9 days. Also, the MIC in [3] is 15 µg/mL (≈ 49.7 µM); in assay [5], greater than 25 µg/mL; in [6], less than 0.25 µg/mL; in [9], greater than 25 µg/mL; in assay [10], 5 µg/mL (≈ 16.6 µM); in assay [11] it was greater than 25 µg/mL. For the same molecule, it took 5 µg/mL (≈ 16.6 µM) to inhibit growth in [13] (MIC). This molecule had a survivors at day 60 in assay [7] of 1.
As for `CCc1nc(N)nc(N)c1-c1ccc(Cl)cc1` [PYRIMETHAMINE], the survivors at day 60 in assay [14] was found to be 3; in assay [7], 1; in assay [17], 5; in assay [19], 2. Moreover, the toxic deaths in assay [15] turned out to be 3; in [16], 2. The “Delta MST” value in assay [18] amounted to 7.7 days; in [20] it was 1 days.
For the molecule `Nc1nc(N)c2cc(S(=O)(=O)N3CCc4ccccc4C3)ccc2n1`, the “Delta MST” value in assay [21] came out at 6.3 days; in assay [22] it was 0.7 days; in [23] it was 0.7 days; in assay [12], 3.9 days; in assay [29], 0.3 days; in [20], 0.3 days. Further, the MIC in assay [24], in assay [25], in assay [26], in [10], in [27] and in [28] was greater than 25 µg/mL in each case. In assay [30], this molecule registered an MIC greater than 25 µg/mL.
With `Nc1nc(N)c2cc(S(=O)(=O)Nc3ccc(Cl)c(Cl)c3)ccc2n1`, the “Delta MST” value was 10.1 days in assay [1]; 3.1 days in [2]; 0.3 days in assay [4]; 8.1 days in assay [8]; 9.9 days in [33]. Further, the MIC in assay [3] was 2.5 µg/mL (≈ 6.51 µM); in [5] it was greater than 25 µg/mL; in assay [31], greater than 25 µg/mL; in assay [24], greater than 25 µg/mL; in assay [9], greater than 25 µg/mL; in assay [11], greater than 25 µg/mL. Also, in assay [13], the minimal inhibitory concentration (MIC) was greater than 25 µg/mL. For the same molecule, the survivors at day 60 in [32] was 5.
With `Nc1nc(N)c2cc(S(N)(=O)=O)ccc2n1`, the “Delta MST” value is 0.3 days in assay [1], 0.1 days in [2] and 0.3 days in assay [21]. Besides, the MIC in [3], in assay [5], in assay [6], in assay [34], in [35] and in assay [36] was greater than 25 µg/mL throughout.
Consider `CN(C)S(=O)(=O)c1ccc2nc(N)nc(N)c2c1`, for which the “Delta MST” value turned out to be 15.9 days in assay [1]; 7.3 days in [4]; 16.1 days in [8]; 5 days in [37]; 8.7 days in assay [20].
On to `CCN(CC)S(=O)(=O)c1ccc2nc(N)nc(N)c2c1`, for which the “Delta MST” value in assay [1] came to 9.4 days; in assay [21], 5 days; in [4], 0.7 days; in assay [38] it was 5 days; in [8], 4.3 days; in [20], 3.3 days.

The record behind these values is ChEMBL document CHEMBL1122803, “Folate antagonists. 22. Antimalarial and antibacterial effects of 2,4-diamino-6-quinazolinesulfonamides” (1984).
